The source made the active and inactive calls. No cut-off for these calls is given here.
Tests used:
[1] = Induction of IL8 secretion in human CD161+ CD3+ NKT cells at 10 ug/ml after 18 hrs relative to basal level; format: functional
Procedure, shortened: (§1)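 Human Vα24i NKT cell lines were expanded for 10 days on irradiated (3,000 rad) autologous immature DCs with 10 units/ml IL-2. The cells (1 × 10^5) were cocultured with 5 × 10^4 irradiated immature CD14+ DCs plus glycolipid at 10 μg/ml. Supernatants were collected at 18 h and read on a 22-plex Luminex bead panel. Triplicates, mean ± SD.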

[2] = Induction of IL15 secretion in human CD161+ CD3+ NKT cells at 10 ug/ml after 18 hrs relative to basal level; format: functional; procedure, shortened: as §1
Mus musculus [3] = test: Activation of B cells in BALB/c mouse at 2 ug, iv after 72 hrs by flow cytometry; format: functional, organism-based
HeLa [4] = test: Activation of TCR in human HeLa cells overexpressing CD1d assessed as increase in CREB phosphorylation; format: cell-based
Procedure, shortened: (§2)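 Human HeLa, HeLa-CD1d or autologous immature DCs were loaded with glycolipid at 10 μg/ml, or DMSO, for 2 h. Then 3 × 10^5 naïve CD161+/CD3+ NKT cells were added; these were bead-isolated and kept in 100 units/ml IL-2. After 5–10 min the cells were washed and lysed at 4°C. Phospho-CD3ε, ERK1/2 (Thr-185/Tyr-187) and CREB (Ser-133) were read by Luminex bead assay as median fluorescence normalized to total protein, expressed as fold over 1% DMSO.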

Mus musculus [5] = test: Increase in CD8/CD4 T cell ratio in BALB/c mouse at 2 ug, iv after 72 hrs by flow cytometry; format: functional, organism-based
Mus musculus [6] = test: Induction of IL3 secretion in BALB/c mouse serum at 2 ug, iv after 2 hrs relative to control; format: functional
Procedure, shortened: (§3)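 BALB/c mice received an i.v. injection of 100 μl of glycolipid diluted to 20 μg/ml in saline from DMSO stock, with 1% DMSO as vehicle. Serum cytokines/chemokines were measured at 2 and 18 h after injection.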

[7] = Induction of IL12p40 secretion in human CD161+ CD3+ NKT cells at 10 ug/ml after 18 hrs relative to basal level; format: functional; procedure, shortened: as §1
HeLa [8] = test: Activation of TCR in human HeLa cells overexpressing CD1d assessed as increase in CD3epsilon phosphorylation; format: cell-based; procedure, shortened: as §2
Mus musculus [9] = test: Induction of KC secretion in BALB/c mouse serum at 2 ug, iv after 2 hrs relative to control; format: functional; procedure, shortened: as §3
Mus musculus [10] = test: Induction of IL12p40 secretion in BALB/c mouse serum at 2 ug, iv after 18 hrs relative to control; format: functional; procedure, shortened: as §3
Mus musculus [11] = test: Induction of MCP1 secretion in BALB/c mouse serum at 2 ug, iv after 2 hrs relative to control; format: functional; procedure, shortened: as §3
dendritic [12] = test: Activation of TCR in human immature dendritic cells assessed as increase in CREB phosphorylation; format: cell-based; procedure, shortened: as §2
Mus musculus [13] = test: Induction of IL1-beta secretion in BALB/c mouse serum at 2 ug, iv after 18 hrs relative to control; format: functional; procedure, shortened: as §3
Mus musculus [14] = test: Induction of GM-CSF secretion in BALB/c mouse serum at 2 ug, iv after 2 hrs relative to control; format: functional; procedure, shortened: as §3
dendritic [15] = test: Activation of TCR in human immature dendritic cells assessed as increase in ERK1/2 phosphorylation; format: cell-based; procedure, shortened: as §2
[16] = Induction of IL2 secretion in human CD161+ CD3+ NKT cells at 10 ug/ml after 18 hrs relative to basal level; format: functional; procedure, shortened: as §1
[17] = Induction of IL12p70 secretion in human CD161+ CD3+ NKT cells at 10 ug/ml after 18 hrs relative to basal level; format: functional; procedure, shortened: as §1
4T1 = test: Antitumor activity in mouse 4T1 cells xenografted BALB/c mouse assessed as suppression of tumor growth at 2 ug, iv; format: functional, cell-based
Procedure, shortened: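 BALB/c mice (n = 6) were inoculated s.c. with 4T1 breast cancer cells. From day 3 they were treated i.v. with glycolipid or vehicle twice weekly for 4 weeks. Tumor volume was recorded every 3 days for 1 month, and survival was monitored up to 54 days.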

Mus musculus [18] = test: Induction of IL4 secretion in BALB/c mouse serum at 2 ug, iv after 2 hrs relative to control; format: functional; procedure, shortened: as §3
Mus musculus [19] = test: Induction of IL10 secretion in BALB/c mouse serum at 2 ug, iv after 18 hrs relative to control; format: functional; procedure, shortened: as §3
Mus musculus [20] = test: Induction of IL13 secretion in BALB/c mouse serum at 2 ug, iv after 2 hrs relative to control; format: functional; procedure, shortened: as §3
TC1 = test: Antitumor activity in TC1 cells xenografted C57BL/6 mouse assessed as suppression of tumor growth at 2 ug, iv; format: functional, cell-based
Procedure, shortened: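 C57BL/6 mice (n = 5/group) were inoculated i.v. with TC-1 lung cancer cells. They were then treated i.v. with 2 μg glycolipid per mouse, or 100 μl of 1% DMSO, twice weekly for 4 weeks. Kaplan–Meier survival and body weight were followed, with tumor-free mice as an additional control.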

[21] = Induction of IL6 secretion in human CD161+ CD3+ NKT cells at 10 ug/ml after 18 hrs relative to basal level; format: functional; procedure, shortened: as §1
[22] = Induction of IFN-gamma secretion in human CD161+ CD3+ NKT cells at 10 ug/ml after 18 hrs relative to basal level; format: functional; procedure, shortened: as §1
NKT = test: Stimulation of cell expansion of human invariant CD161+/ Valpha24+/ CD56+/ CD3+ NKT cells by flow cytometry method; format: functional, cell-based
Procedure, shortened: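 CD56+ NK/NKT mixtures (2 × 10^6) were isolated from human leukopaks with anti-CD56 microbeads. They were cocultured with 4 × 10^5 autologous immature CD14+ DCs pulsed with glycolipid at 3 μg/ml, or with 0.3% DMSO, on day 2 for 18 h. Suspension cells were then transferred and kept in 100 units/ml IL-2 with fresh medium every 3 days. On day 9, CD161+/Vα24TCR+ cells were gated by flow cytometry and total Vα24i NKT cells counted. Triplicates, mean ± SD.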

[23] = Induction of MIPalpha secretion in human CD161+ CD3+ NKT cells at 10 ug/ml after 18 hrs relative to basal level; format: functional; procedure, shortened: as §1
[24] = Induction of IL10 secretion in human CD161+ CD3+ NKT cells at 10 ug/ml after 18 hrs relative to basal level; format: functional; procedure, shortened: as §1
HeLa [25] = test: Activation of TCR in human HeLa cells overexpressing CD1d assessed as increase in ERK1/2 phosphorylation; format: cell-based; procedure, shortened: as §2
[26] = Induction of MCP1 secretion in human CD161+ CD3+ NKT cells at 10 ug/ml after 18 hrs relative to basal level; format: functional; procedure, shortened: as §1
Mus musculus [27] = test: Induction of MIPbeta secretion in BALB/c mouse serum at 2 ug, iv after 2 hrs relative to control; format: functional; procedure, shortened: as §3
[28] = Induction of GM-CSF secretion in human CD161+ CD3+ NKT cells at 10 ug/ml after 18 hrs relative to basal level; format: functional; procedure, shortened: as §1
[29] = Induction of IL13 secretion in human CD161+ CD3+ NKT cells at 10 ug/ml after 18 hrs relative to basal level; format: functional; procedure, shortened: as §1
Mus musculus [30] = test: Induction of IL12p70 secretion in BALB/c mouse serum at 2 ug, iv after 18 hrs relative to control; format: functional; procedure, shortened: as §3
[31] = Induction of TNFalpha secretion in human CD161+ CD3+ NKT cells at 10 ug/ml after 18 hrs relative to basal level; format: functional; procedure, shortened: as §1
Mus musculus [32] = test: Induction of IL2 secretion in BALB/c mouse serum at 2 ug, iv after 2 hrs relative to control; format: functional; procedure, shortened: as §3
Mus musculus [33] = test: Induction of IFN-gamma secretion in BALB/c mouse serum at 2 ug, iv after 18 hrs relative to control; format: functional; procedure, shortened: as §3
Mus musculus [34] = test: Induction of IL6 secretion in BALB/c mouse serum at 2 ug, iv after 2 hrs relative to control; format: functional; procedure, shortened: as §3
dendritic [35] = test: Activation of TCR in human immature dendritic cells assessed as increase in CD3epsilon phosphorylation; format: cell-based; procedure, shortened: as §2
Mus musculus [36] = test: Induction of RANTES secretion in BALB/c mouse serum at 2 ug, iv after 2 hrs relative to control; format: functional; procedure, shortened: as §3
Mus musculus [37] = test: Induction of TNFalpha secretion in BALB/c mouse serum at 2 ug, iv after 18 hrs relative to control; format: functional; procedure, shortened: as §3
[38] = Induction of IL3 secretion in human CD161+ CD3+ NKT cells at 10 ug/ml after 18 hrs relative to basal level; format: functional; procedure, shortened: as §1
[39] = Induction of RANTES secretion in human CD161+ CD3+ NKT cells at 10 ug/ml after 18 hrs relative to basal level; format: functional; procedure, shortened: as §1
[40] = Induction of IL4 secretion in human CD161+ CD3+ NKT cells at 10 ug/ml after 18 hrs relative to basal level; format: functional; procedure, shortened: as §1

CCCCCCCCCCCCCC[C@@H](O)[C@@H](O)[C@H](CO[C@H]1O[C@H](CO)[C@H](O)[C@H](O)[C@H]1O)NC(=O)CCCCCCCc1ccccc1
Activity [1]: 1.8
Activity [2]: 2.8
Activity (Mus musculus [3]): Active
Activity (HeLa [4]): 117
Activity (Mus musculus [5]): Active
Activity (Mus musculus [6]): 2.4
Activity [7]: 2.3
Activity (HeLa [8]): 10
Activity (Mus musculus [9]): 11
Activity (Mus musculus [10]): 3.8
Activity (Mus musculus [11]): 19.4
Activity (dendritic [12]): 204
Activity (Mus musculus [13]): 4.7
Activity (Mus musculus [14]): 2.9
Activity (dendritic [15]): 48.3
Activity [16]: 6.1
Activity [17]: 4.7
Activity (4T1): Active
Activity (Mus musculus [18]): 53.1
Activity (Mus musculus [19]): 1.3
Activity (Mus musculus [20]): 10.9
Activity (TC1): Active
Activity [21]: 2.2
Activity [22]: 6.4
Activity (NKT): Active
Activity [23]: 3.3
Activity [24]: 2.3
Activity (HeLa [25]): 14.6
Activity [26]: 1
Activity (Mus musculus [27]): 3.8
Activity [28]: 6.7
Activity [29]: 1.7
Activity (Mus musculus [30]): 2.6
Activity [31]: 8.1
Activity (Mus musculus [32]): 70.3
Activity (Mus musculus [33]): 48.3
Activity (Mus musculus [34]): 2.8
Activity (dendritic [35]): 21.3
Activity (Mus musculus [36]): 2.3
Activity (Mus musculus [37]): 22.4
Activity [38]: 4.2
Activity [39]: 1.7
Activity [40]: 2.6

CCCCCCCCCCCCCC[C@@H](O)[C@@H](O)[C@H](CO[C@H]1O[C@H](CO)[C@H](O)[C@H](O)[C@H]1O)NC(=O)CCCCCCCCCCCCC
Activity [1]: 2.2
Activity [2]: 2.4
Activity (Mus musculus [3]): Active
Activity (Mus musculus [5]): Active
Activity (Mus musculus [6]): 1.5
Activity [7]: 1.7
Activity (Mus musculus [9]): 3.9
Activity (Mus musculus [10]): 0.9
Activity (Mus musculus [11]): 2.6
Activity (Mus musculus [13]): 2.4
Activity (Mus musculus [14]): 1.6
Activity [16]: 1.8
Activity [17]: 1.6
Activity (Mus musculus [18]): 26.2
Activity (Mus musculus [19]): 5.4
Activity (Mus musculus [20]): 0.9
Activity [21]: 1.9
Activity [22]: 2.7
Activity (NKT): Active
Activity [23]: 3.5
Activity [24]: 1.9
Activity [26]: 1.4
Activity (Mus musculus [27]): 1.5
Activity [28]: 3
Activity [29]: 1.9
Activity (Mus musculus [30]): 3.5
Activity [31]: 3
Activity (Mus musculus [32]): 14
Activity (Mus musculus [33]): 43.8
Activity (Mus musculus [34]): 1.5
Activity (Mus musculus [36]): 0.9
Activity (Mus musculus [37]): 2
Activity [38]: 1.7
Activity [39]: 2
Activity [40]: 2.8

Reference: ChEMBL document CHEMBL1145518, “Potent immune-modulating and anticancer effects of NKT cell stimulatory glycolipids” (2007)
